# Experimental data pooled from the literature.
# Lines come from different studies, so protocols differ.
# Target: Tyrosine-protein kinase Tec (TEC, Homo sapiens, UniProt P42680)
# Concentration: 1 µM
# Residues used in one study (P42680 1-631): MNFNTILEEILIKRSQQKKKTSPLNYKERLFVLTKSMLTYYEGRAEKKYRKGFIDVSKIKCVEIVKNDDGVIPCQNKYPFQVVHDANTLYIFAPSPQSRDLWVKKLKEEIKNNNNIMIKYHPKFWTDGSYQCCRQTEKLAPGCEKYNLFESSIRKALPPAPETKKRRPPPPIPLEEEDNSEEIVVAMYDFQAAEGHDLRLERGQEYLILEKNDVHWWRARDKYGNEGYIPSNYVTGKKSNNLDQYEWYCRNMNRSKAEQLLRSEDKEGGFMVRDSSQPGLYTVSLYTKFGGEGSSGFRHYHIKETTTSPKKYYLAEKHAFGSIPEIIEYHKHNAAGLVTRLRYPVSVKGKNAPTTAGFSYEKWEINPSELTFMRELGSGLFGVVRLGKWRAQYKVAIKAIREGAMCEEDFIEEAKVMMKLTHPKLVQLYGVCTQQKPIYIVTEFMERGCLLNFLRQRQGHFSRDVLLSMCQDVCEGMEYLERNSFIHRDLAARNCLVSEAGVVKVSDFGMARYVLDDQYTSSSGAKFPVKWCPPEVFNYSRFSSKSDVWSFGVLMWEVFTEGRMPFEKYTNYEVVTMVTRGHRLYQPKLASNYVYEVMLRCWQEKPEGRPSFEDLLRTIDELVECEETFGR
Compound,assay,remaining binding [%]
O=C(NCCCN1CCOCC1)c1ccc(Nc2nccc(-c3cc4ccccc4s3)n2)cc1,"binding, competition with immobilised ligand",100
CNC(=O)[C@@H]1CC[C@@H](n2c(-c3ccc4cnccc4c3)nc3ccc(C(=O)NCc4cccc(C(N)=O)c4)cc32)C1,"binding, competition with immobilised ligand",100
O=C(NCC1CCOCC1)c1n[nH]cc1NC(=O)c1c(F)cccc1F,"binding, competition with immobilised ligand",100
C=CC(=O)N1CCC(C(=O)NCC(=O)N2CCN(c3nc(-c4cnc(N)nc4C(F)F)nc(N4CCOCC4)n3)CC2)CC1,"binding, competition with immobilised ligand",99
CN(C)c1ncc(F)c(-c2cnn3ncccc23)n1,binding,100
Nc1ncc2c(n1)-c1c([nH]c3ccc(C#CC4CC4)cc13)CCCC2,"binding, competition with immobilised ligand",100
CN(CCCC(F)(F)F)c1nccc(-c2cnn3ncccc23)n1,binding,97
O=C(Nc1cccnn1)N1CCC(=Cc2cccc(Oc3ccc(C(F)(F)F)cn3)c2)CC1,"cell-free assay, competition with immobilised ligand",100
CN(c1nccc(-c2cnn3ncccc23)n1)C1CC1,binding,100
CS(=O)(=O)c1cc(C2(NC(=O)c3cncc4c3cnn4-c3ccc(F)cc3)CC2)ccn1,"cell-free assay, competition with immobilised ligand",99
O=C(c1ccc(Nc2ncc(Cl)c(-c3ccc(Cl)s3)n2)cc1)N1CCC(N2CCCC2)CC1,"binding, competition with immobilised ligand",100
COc1cnc(Nc2cccc(S(N)(=O)=O)c2)nc1N1CCN(c2ccccc2)C(=O)C1,"binding, competition with immobilised ligand",100
CN(C)c1nccc(-c2cnn3ncccc23)n1,binding,90
C[C@@]1(Cc2ccc(C#N)cc2)C(=O)N(c2cc(Cl)cc(Cl)c2)c2ncc(C(=O)NC3(c4nc(C5CCC5)no4)CC3)n21,"cell-free assay, competition with immobilised ligand",92
N[C@H]1CCN(c2nccc(-c3cnn4ncccc34)n2)C1,binding,100
COc1ccc2c(O[C@@H]3C[C@H]4C(=O)N[C@]5(C(=O)O)CC5/C=C\CCCCC[C@H](NC(=O)OC5CCCC5)C(=O)N4C3)cc(-c3csc(NC(=O)C(C)C)n3)nc2c1C (stereo partly drawn),"cell-free assay, competition with immobilised ligand",100
CC1CCCN1c1nccc(-c2cnn3ncccc23)n1 (stereo not drawn),binding,100
CCCCN(CCCC)C(=O)CN1C[C@@H](c2cc(OC)c3c(c2)OCO3)[C@H](C(=O)O)[C@H]1CC(C)(C)CCC,"cell-free assay, competition with immobilised ligand",100
CCN1CCN(Cc2ccc(C(=O)Nc3ccc(C)c(Oc4ccc5c(c4)CC(=O)N5)c3)cc2C(F)(F)F)CC1,"binding, competition with immobilised ligand",98
CN(C(=O)c1ccccc1)c1cc(N(C)c2ccc3c(c2)CCc2ccc(C(=O)NCCN4CCOCC4)cc2C3=O)ccc1F,"cell-free assay, competition with immobilised ligand",100
O=C(c1ccc(Nc2nccc(-c3cc4ccccc4s3)n2)cc1)N1CCC(N2CCCC2)CC1,"binding, competition with immobilised ligand",100
